# Source: PubChem BioAssay (Broad Institute)
# Env fusion inh – blocks HIV Env-driven cell-cell fusion. HeLa-JRFL Env/CEM21 cell fusion, luciferase. inhibition, % at 12.3 µM. actives 1.1% (n = 360,000). AID 651610;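 active = mean replicate inhibition score of at least 50 and every replicate individually at or above 50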;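 note: 0% = plate neutral controls and 100% = maraviroc near 300 nM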
# CDK5 inh – blocks human CDK5/p35 kinase activity; Q00535+Q15078; Recombinant CDK5/p35, ADP-Glo luminescence, 60 min; inhibition, % at 10 µM; actives 0.01% (n = 330,000); AID 488839;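 active = highest replicate inhibition of at least 50% and at least 75% of replicates reaching 50%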;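 note: plate controls were DMSO neutral control for no effect and GW8510 at 10 µM for full effect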
# INS-1E GSIS act – primary screen for activators of insulin secretion dependent on glucose, INS-1E cells, GLuc reporter luminescence | AID 743287 | actives 0.61% (n = 370,000) | INS-1E GLuc reporter insulin secretion, 2-3 h | activation, % at 16.6 µM;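 active = lowest replicate activation of at least 40%, so every replicate reaches that level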;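 note: 0% = median of neutral control wells and 100% = median of IBMX positive control wells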
# GSK3beta inhib – inhibitors of human GSK3beta kinase; actives 0.038% (n = 300,000); activity score (negative = inhibition), % at 10 µM; GST-GSK3beta kinase, ADP-Glo luminescence, 60 min; active compounds read low; P49841;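 active = more than half of replicate wells score below -50%, meaning over 50% inhibition versus plate controls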;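 note: 0% = median DMSO wells and -100% = median GW8510 positive control wells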
#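 Assay system: GST-tagged human GSK3beta kinase, cell-free; Input: 1.6 ng GSK3beta; Medium: Tris/MgCl2 kinase buffer; Timing: 60 min enzyme reaction, room temperature; Signal: ADP-Glo luminescence quantifying ADP generated by kinase; Evaluation: score relative to plate controls; Benchmarks: DMSO neutral wells and GW8510 at 20 µM as positive.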
# STK33 inh – inhibitors of human STK33 kinase; purified STK33, MBP phosphorylation, ADP-Glo luminescence; inhibition, % at 10 µM; actives 0.073% (n = 320,000); AID 2661;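 active = inhibition at or above 25%, using the most active replicate where run in duplicate; inactive = inhibition below 25%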
# Target sequence (Q9BYT3 whole entry, looked up): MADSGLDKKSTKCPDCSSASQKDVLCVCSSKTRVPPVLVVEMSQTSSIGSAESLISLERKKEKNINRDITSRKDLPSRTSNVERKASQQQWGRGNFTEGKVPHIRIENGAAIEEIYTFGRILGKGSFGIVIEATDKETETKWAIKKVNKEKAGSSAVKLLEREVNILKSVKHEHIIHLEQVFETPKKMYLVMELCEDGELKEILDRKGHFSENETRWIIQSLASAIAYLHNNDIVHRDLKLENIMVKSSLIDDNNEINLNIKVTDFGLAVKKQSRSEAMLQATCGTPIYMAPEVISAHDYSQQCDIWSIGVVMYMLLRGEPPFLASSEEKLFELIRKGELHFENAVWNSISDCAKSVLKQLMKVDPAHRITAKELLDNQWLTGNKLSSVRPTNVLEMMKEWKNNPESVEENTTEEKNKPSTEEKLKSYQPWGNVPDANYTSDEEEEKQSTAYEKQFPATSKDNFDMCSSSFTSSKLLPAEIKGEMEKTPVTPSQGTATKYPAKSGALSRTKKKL
# GSK3A inh – blocks human GSK-3 alpha kinase; ADP-Glo luminescence, 60 min; inhibition, % at 10 µM; actives 0.1% (n = 320,000); AID 2650;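 active = more than half of replicates show inhibition above 20%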;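 note: GST-tagged GSK-3 alpha with peptide substrate and 25 µM ATP; 0% = DMSO neutral wells and 100% = GW8510 positive control wells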
# * hit, by the source's call; nt = no result given; [ ] = another dose, or the depositor's remark. The list is not random: actives were taken first. Their share in the collection is about 1.4%.
SMILES,Env fusion inh,CDK5 inh,INS-1E GSIS act,GSK3beta inhib,STK33 inh,GSK3A inh
CC(C)Cn1c(N)c(C(=O)CSc2ccc3c(c2)OCCO3)c(=O)n(C)c1=O,98*,-1,nt,5,-1,-1
COc1ccc(NC(=O)N(C)C[C@@H]2OCCCC[C@@H](C)Oc3ccc(NC(=O)Nc4ccc(F)cc4)cc3C(=O)N([C@H](C)CO)C[C@H]2C)cc1,-20[16.7 µM],nt,2,nt,nt,nt
Cc1ccc(S(=O)(=O)NCC[C@@H]2CC[C@H](NC(=O)NC(C)C)[C@H](CO)O2)cc1,6[16.7 µM],nt,6,nt,nt,nt
Cc1cccc(C)c1NC(=O)C1c2ccccc2OCC(=O)N1CCCN1CCOCC1 (configuration not stated),-46,nt,47*,nt,nt,nt
CCCOc1ccc(C2C(=O)N(C3CCCCC3)CC(=O)N2C2CC2)cc1OC (configuration not stated),nt,0,5,0,-1,-2
C=CCNc1cc(C)oc(=O)c1C(=O)CC,-12,1,43,-1,-2,-3
COc1ccc(CNC(=O)COC(=O)c2nc3nc(C)cc(C)n3n2)cc1,nt,0,-7,nt,-1,4
COc1c(O)c(O)c2oc(-c3ccccc3)cc(=O)c2c1OC,nt,3,nt,-5,3,8
N#Cc1cccnc1Nc1cccc(Cl)c1,nt,nt,59*,-1,-1,-1
COc1ccc(-c2cc(=O)oc3cc(OC(=O)C4CCCCC4)c(Cl)cc23)cc1,66*,-8,-2,0,0,-3
CC(C)CSc1nc2c(c(=O)[nH]c(=O)n2C)n1CCc1ccccc1,nt,-1,71*,-3,-1,-2
C=CCn1c(-c2csc(-c3ccc(OC)c(OC)c3)n2)n[nH]c1=S,-17,1,83*,-1,1,2
Cc1ccc(S(=O)(=O)N(CC(=O)NCCC2=CCCCC2)Cc2ccccc2)cc1,104*,2,nt,0,0,-4
C[C@H]1CN([C@@H](C)CO)C(=O)c2ccccc2-c2ccccc2CO[C@H]1CN(C)S(=O)(=O)c1ccc(Cl)cc1,55*[16.7 µM],nt,14,nt,nt,nt
O=C(O)CCC(=O)N1CCN(c2nc(-c3ccccc3)c3ccccc3n2)CC1,-9,5,14,3,-1,-2
C=CCn1c(SC(C)C(=O)NCc2ccc3c(c2)OCO3)nc2scc(-c3ccccc3)c2c1=O (configuration not stated),119*,1,-34,-1,-1,-5
O=C(c1ccncc1)N1CC2(C1)[C@H](c1ccccc1)[C@H](CO)N2C(=O)c1ccncc1,nt,nt,13,nt,nt,nt
O=C(Nc1ccc(F)cc1)N1C[C@H]2[C@@H](c3ccccc31)[C@H](CO)N2C(=O)c1ccccc1,nt,nt,-6,nt,nt,nt
CCN(CC(=O)Nc1ccccc1OC)C(=O)C1CCCC1,3,-2,68*,nt,0,1
CSc1cccc(N2CC(C(=O)Nc3cccc(S(=O)(=O)N4CCCC4)c3)CC2=O)c1 (configuration not stated),116*,-1,-29,1,0,0
C[C@H]1CN([C@@H](C)CO)C(=O)c2cccc(NC(=O)c3ccncc3)c2O[C@@H]1CN(C)C(=O)Nc1cccc2ccccc12,66*[16.7 µM],nt,24,nt,nt,nt
CC(C)C(Cl)=NOC(=O)Nc1ccc(S(N)(=O)=O)cc1,11,3,126*,nt,nt,nt
CCOC(=O)C1=C(CSc2nc3ccccc3s2)NC(=O)NC1c1ccc(OC)cc1 (configuration not stated),73*,1,nt,2,-1,-3
COc1cccc(N=C2NC(=O)/C(=C/c3cc([N+](=O)[O-])ccc3O)S2)c1,-22,3,18,0,-2,4
COCCNC(=O)C[C@@H]1CC[C@H]2[C@@H](COc3ccc(NC(=O)COC)cc3C(=O)N2C)O1,-16[16.7 µM],nt,-3,nt,nt,nt
SMILES,Env fusion inh,CDK5 inh,INS-1E GSIS act,GSK3beta inhib,STK33 inh,GSK3A inh
Cc1ccc(NC(=S)Nc2ccc3cn[nH]c3c2)cc1C,-2,1,5,-3,13,16
Cc1noc(C)c1S(=O)(=O)Nc1ccc2c(c1)C(=O)N([C@H](C)CO)C[C@H](C)[C@H](CN(C)S(=O)(=O)c1ccccc1)OCCCC[C@@H](C)O2,-10[16.7 µM],nt,-4,nt,nt,nt
O=C(Nc1ccc2c(c1)CCC2)C1CCN(c2c3c(nc4ncnn24)CCC3)CC1,96*,1,-32,4,-1,-1
CCNc1nc(NCC)nc(N(C#N)C(C)C)n1,-17,0,48*,3,-1,0
COCCNc1nc(Oc2ccc(C(N)=O)cc2)c2sccc2n1,9,nt,92*,nt,nt,nt
CCC(NS(=O)(=O)c1c(C)[nH]c(=O)[nH]c1=O)C12CC3CC(CC(C3)C1)C2 (configuration not stated),80*,-1,3,2,-1,-1
C/C=C/c1ccc(C2[C@@H]3CN(Cc4cccc(OC)c4)C[C@H]2N3)cc1 (some centres not stated),nt,nt,-18,nt,nt,nt
Cc1ccc(NC(=O)c2ccc(COc3ccc4c(c3)CCC4)cc2)c(C)c1,-136,-1,111*,3,-2,-1
CC(C)NC(=O)N[C@H]1CC[C@@H](CCn2cc(-c3ccc(F)cc3)nn2)O[C@H]1CO,10[16.7 µM],nt,-9,nt,nt,nt
Cc1ccc(S(=O)(=O)N(C)C[C@@H]2Oc3ccc(NC(=O)Nc4ccccc4)cc3C(=O)N([C@@H](C)CO)C[C@@H]2C)cc1,nt,nt,-17,nt,nt,nt
O=C(Nc1ccc(-c2nc3ccccc3o2)cc1)c1cc(-n2cnnc2)ccc1Cl,58*,1,nt,0,0,3
CC1CCN(Cc2c(C(=O)N/N=C/c3ccccc3O)nnn2-c2nonc2N)CC1,63*,-1,-12,2,-1,3
O=C(NC(=S)Nc1ccc(NC(=O)c2cccs2)cc1)c1ccco1,-1,0,-3,-23,-2,0
CCCNC(=O)c1c[nH]c2ccc(S(=O)(=O)N(C)c3ccc(OCC)cc3)cc2c1=O,nt,nt,-24,4,3,5
O=C1Nc2c(Cl)cc(Cl)cc2C12Nc1ccccc1S2 (configuration not stated),55*,nt,-4,nt,nt,nt
CCSCCc1nnc(NC(=O)Nc2cccc(C(F)(F)F)c2)s1,70*,-2,-1,4,-2,-1
Cc1ccc(OCCCCn2cnc3ccccc32)cc1,-18,-1,-29,2,-2,-2
CCCn1nc(NC(=O)c2ccncc2)c2cc3ccccc3nc21,nt,1,nt,-1,-1,1
CN1CCN(CCCNC(=O)c2ccc(/C=C3\Oc4ccccc4N(Cc4ccccc4F)C3=O)cc2)CC1,2,0,93*,-4,2,3
CC=Cc1ccc2n(c1=O)C[C@@H]1[C@@H](CO)[C@H](C(=O)N(C)C)N(CCC)[C@H]21 (mixture of isomers),nt,nt,24,nt,nt,nt
